This passage reports Activity and retention time results from ChEMBL document CHEMBL1773037, “Evaluation of superior BACE1 cleavage sequences containing unnatural amino acids” (Bioorg Med Chem, 2011).

Calls of active or inactive are those of the source. The rule behind the calls is not given here. Non-standard residues stand in square brackets, D forms with d. Residues, ends and D or L forms follow the SMILES beside them. 2Thi = N[C@@H](Cc1cccs1)C(=O)O; Cha = N[C@@H](CC1CCCCC1)C(=O)O; Cit = NC(=O)NCCC[C@H](N)C(=O)O; Phg = N[C@H](C(=O)O)c1ccccc1; Tle = CC(C)(C)[C@H](N)C(=O)O; Nva = CCC[C@H](N)C(=O)O; Abu = CC[C@H](N)C(=O)O

Test [1] has as its target Beta-secretase 1 (Homo sapiens) (UniProt P56817). Description: Activity of recombinant BACE assessed as substrate cleavage at 300 uM after 3 hrs by HPLC analysis. In outline:
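Individually synthesized, purified substrates at 300 µM in 40 mM AcONa buffer, pH 4.5, 37 °C. rBACE1 used at 60 nM (P1, P4 substrates), 30 nM (P2, P3 substrates) or 10 nM (P1' substrates and the dodecapeptide). Aliquots taken at 0, 1 and 3 h, quenched with 7 M GuHCl, and the decrease in each substrate peak monitored by HPLC.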

The target is the same in test [2]. Description: Activity of recombinant BACE assessed as retention time of substrate by HPLC method.
Test [3] has the same target. Description: Activity of recombinant BACE assessed as retention time of N-terminal fragment by HPLC method.
Test [4] shares this target. Briefly: Activity of recombinant BACE assessed as retention time of C-terminal fragment by HPLC method.

Chain of Beta-secretase 1 (Homo sapiens) (P56817 whole entry): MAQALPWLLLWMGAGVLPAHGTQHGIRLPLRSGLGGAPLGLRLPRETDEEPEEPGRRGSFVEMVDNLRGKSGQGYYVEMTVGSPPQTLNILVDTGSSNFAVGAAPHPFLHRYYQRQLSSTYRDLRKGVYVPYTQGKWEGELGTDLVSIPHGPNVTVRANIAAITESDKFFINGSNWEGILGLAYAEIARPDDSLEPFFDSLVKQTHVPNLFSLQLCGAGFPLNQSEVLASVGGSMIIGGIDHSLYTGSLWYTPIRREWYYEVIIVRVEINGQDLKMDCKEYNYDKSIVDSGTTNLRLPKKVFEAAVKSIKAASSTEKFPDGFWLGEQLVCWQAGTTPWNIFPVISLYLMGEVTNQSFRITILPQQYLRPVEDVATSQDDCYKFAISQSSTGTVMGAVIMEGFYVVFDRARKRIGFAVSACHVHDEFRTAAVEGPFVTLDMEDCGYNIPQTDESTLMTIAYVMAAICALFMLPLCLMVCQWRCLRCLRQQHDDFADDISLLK

As for `CC[C@H](C)[C@H](N)C(=O)N[C@@H](CO)C(=O)N[C@@H](CCC(=O)O)C(=O)N[C@H](C(=O)N[C@@H](CC(=O)O)C(=O)N[C@@H](CC(C)C)C(=O)N[C@@H](CC(=O)O)C(=O)N[C@@H](C)C(=O)N[C@@H](CCC(=O)O)C(=O)N[C@@H](Cc1ccccc1)C(=O)N[C@@H](CCCNC(=N)N)C(=O)N[C@@H](Cc1cnc[nH]1)C(N)=O)C(C)C` (H-ISEVDLDAEFRH-NH2), the outcome in test [1] was Active. In addition, the retention time in test [2] turned out to be 0.49 h.
Taken in the same sequence, the figures for `CC[C@H](C)[C@H](N)C(=O)N[C@@H](CO)C(=O)N[C@@H](CCC(=O)O)C(=O)N[C@H](C(=O)N[C@@H](CCSC)C(=O)N[C@@H](CC(C)C)C(=O)N[C@@H](CC(=O)O)C(=O)N[C@@H](C)C(=O)N[C@@H](CCC(=O)O)C(=O)N[C@@H](Cc1ccccc1)C(=O)N[C@@H](CCCNC(=N)N)C(=O)N[C@@H](Cc1cnc[nH]1)C(N)=O)C(C)C` (H-ISEVMLDAEFRH-NH2) were “Active” and 0.521 h.
Taken in the same sequence, the figures for `CC[C@H](C)[C@H](N)C(=O)N[C@@H](CO)C(=O)N[C@@H](CCC(=O)O)C(=O)N[C@H](C(=O)N[C@@H](CC(N)=O)C(=O)N[C@@H](Cc1ccccc1)C(=O)N[C@@H](CC(=O)O)C(=O)N[C@@H](C)C(=O)N[C@@H](CCC(=O)O)C(=O)N[C@@H](Cc1ccccc1)C(=O)N[C@@H](CCCNC(=N)N)C(=O)N[C@@H](Cc1cnc[nH]1)C(N)=O)C(C)C` (H-ISEVNFDAEFRH-NH2) were 50% and 0.502 h.
The corresponding values for `CC[C@H](C)[C@H](N)C(=O)N[C@@H](CO)C(=O)N[C@@H](CCC(=O)O)C(=O)N[C@H](C(=O)N[C@@H](CC(N)=O)C(=O)N[C@@H](CC(C)C)C(=O)N[C@@H](CCSC)C(=O)N[C@@H](C)C(=O)N[C@@H](CCC(=O)O)C(=O)N[C@@H](Cc1ccccc1)C(=O)N[C@@H](CCCNC(=N)N)C(=O)N[C@@H](Cc1cnc[nH]1)C(N)=O)C(C)C` (H-ISEVNLMAEFRH-NH2) are “Active” and 0.622 h.
`CC[C@H](NC(=O)[C@H](CC(C)C)NC(=O)[C@H](CC(N)=O)NC(=O)[C@@H](NC(=O)[C@H](CCC(=O)O)NC(=O)[C@H](CO)NC(=O)[C@@H](N)[C@@H](C)CC)C(C)C)C(=O)N[C@@H](C)C(=O)N[C@@H](CCC(=O)O)C(=O)N[C@@H](Cc1ccccc1)C(=O)N[C@@H](CCCNC(=N)N)C(=O)N[C@@H](Cc1cnc[nH]1)C(N)=O` (H-ISEVNL[Abu]AEFRH-NH2): the outcome in test [1] was Active. In addition, the retention time in test [2] came out at 0.585 h.
In the case of `CCC[C@H](NC(=O)[C@H](CC(C)C)NC(=O)[C@H](CC(N)=O)NC(=O)[C@@H](NC(=O)[C@H](CCC(=O)O)NC(=O)[C@H](CO)NC(=O)[C@@H](N)[C@@H](C)CC)C(C)C)C(=O)N[C@@H](C)C(=O)N[C@@H](CCC(=O)O)C(=O)N[C@@H](Cc1ccccc1)C(=O)N[C@@H](CCCNC(=N)N)C(=O)N[C@@H](Cc1cnc[nH]1)C(N)=O` (H-ISEVNL[Nva]AEFRH-NH2), the result in test [1] was Active. Moreover, in test [2], the retention time came to 0.622 h.
Take `CC[C@H](C)[C@H](N)C(=O)N[C@@H](CO)C(=O)N[C@@H](CCC(=O)O)C(=O)N[C@H](C(=O)N[C@@H](CC(N)=O)C(=O)N[C@@H](Cc1cccs1)C(=O)N[C@@H](CC(=O)O)C(=O)N[C@@H](C)C(=O)N[C@@H](CCC(=O)O)C(=O)N[C@@H](Cc1ccccc1)C(=O)N[C@@H](CCCNC(=N)N)C(=O)N[C@@H](Cc1cnc[nH]1)C(N)=O)C(C)C` (H-ISEVN[2Thi]DAEFRH-NH2): the Activity in test [1] came to 70%. Further, the retention time was found to be 0.483 h in test [2], 0.429 h in test [3] and 0.217 h in test [4].
For `CC[C@H](NC(=O)[C@H](CC(N)=O)NC(=O)[C@@H](NC(=O)[C@H](CCC(=O)O)NC(=O)[C@H](CO)NC(=O)[C@@H](N)[C@@H](C)CC)C(C)C)C(=O)N[C@@H](CC(=O)O)C(=O)N[C@@H](C)C(=O)N[C@@H](CCC(=O)O)C(=O)N[C@@H](Cc1ccccc1)C(=O)N[C@@H](CCCNC(=N)N)C(=O)N[C@@H](Cc1cnc[nH]1)C(N)=O` (H-ISEVN[Abu]DAEFRH-NH2), the result in test [1] was Active. The values for the retention time in test [2] and in test [4] were 0.409 h and 0.217 h, respectively.
For the molecule `CC[C@H](C)[C@H](N)C(=O)N[C@@H](CO)C(=O)N[C@@H](CCC(=O)O)C(=O)N[C@H](C(=O)N[C@@H](CC(N)=O)C(=O)N[C@@H](CC1CCCCC1)C(=O)N[C@@H](CC(=O)O)C(=O)N[C@@H](C)C(=O)N[C@@H](CCC(=O)O)C(=O)N[C@@H](Cc1ccccc1)C(=O)N[C@@H](CCCNC(=N)N)C(=O)N[C@@H](Cc1cnc[nH]1)C(N)=O)C(C)C` (H-ISEVN[Cha]DAEFRH-NH2), the figures for the retention time in test [2] and in test [4] were 0.573 h and 0.217 h, respectively.
As for `CC[C@H](C)[C@H](N)C(=O)N[C@@H](CO)C(=O)N[C@@H](CCC(=O)O)C(=O)N[C@H](C(=O)N[C@@H](CC(N)=O)C(=O)N[C@@H](CCCNC(N)=O)C(=O)N[C@@H](CC(=O)O)C(=O)N[C@@H](C)C(=O)N[C@@H](CCC(=O)O)C(=O)N[C@@H](Cc1ccccc1)C(=O)N[C@@H](CCCNC(=N)N)C(=O)N[C@@H](Cc1cnc[nH]1)C(N)=O)C(C)C` (H-ISEVN[Cit]DAEFRH-NH2), the outcome in test [1] was Active. Further, the retention time in test [2] amounted to 0.344 h; in test [4], 0.217 h.
Taken in the same sequence, the figures for `CCC[C@H](NC(=O)[C@H](CC(N)=O)NC(=O)[C@@H](NC(=O)[C@H](CCC(=O)O)NC(=O)[C@H](CO)NC(=O)[C@@H](N)[C@@H](C)CC)C(C)C)C(=O)N[C@@H](CC(=O)O)C(=O)N[C@@H](C)C(=O)N[C@@H](CCC(=O)O)C(=O)N[C@@H](Cc1ccccc1)C(=O)N[C@@H](CCCNC(=N)N)C(=O)N[C@@H](Cc1cnc[nH]1)C(N)=O` (H-ISEVN[Nva]DAEFRH-NH2) were “Active”, 0.45 h and 0.217 h.
As to `CC[C@H](C)[C@H](N)C(=O)N[C@@H](CO)C(=O)N[C@@H](CCC(=O)O)C(=O)N[C@H](C(=O)N[C@@H](CC(N)=O)C(=O)N[C@H](C(=O)N[C@@H](CC(=O)O)C(=O)N[C@@H](C)C(=O)N[C@@H](CCC(=O)O)C(=O)N[C@@H](Cc1ccccc1)C(=O)N[C@@H](CCCNC(=N)N)C(=O)N[C@@H](Cc1cnc[nH]1)C(N)=O)c1ccccc1)C(C)C` (H-ISEVN[Phg]DAEFRH-NH2), the result in test [1] was Active. Also, the retention time in test [2] came to 0.459 h; in test [4] it was 0.217 h.
For `CC[C@H](C)[C@H](N)C(=O)N[C@@H](CO)C(=O)N[C@@H](CCC(=O)O)C(=O)N[C@H](C(=O)N[C@@H](CC(N)=O)C(=O)N[C@H](C(=O)N[C@@H](CC(=O)O)C(=O)N[C@@H](C)C(=O)N[C@@H](CCC(=O)O)C(=O)N[C@@H](Cc1ccccc1)C(=O)N[C@@H](CCCNC(=N)N)C(=O)N[C@@H](Cc1cnc[nH]1)C(N)=O)C(C)(C)C)C(C)C` (H-ISEVN[Tle]DAEFRH-NH2), the retention time in test [2] is 0.479 h; in test [4], 0.217 h.
As for `CC[C@H](C)[C@H](N)C(=O)N[C@@H](CO)C(=O)N[C@@H](CCC(=O)O)C(=O)N[C@H](C(=O)N[C@@H](Cc1cccs1)C(=O)N[C@@H](CC(C)C)C(=O)N[C@@H](CC(=O)O)C(=O)N[C@@H](C)C(=O)N[C@@H](CCC(=O)O)C(=O)N[C@@H](Cc1ccccc1)C(=O)N[C@@H](CCCNC(=N)N)C(=O)N[C@@H](Cc1cnc[nH]1)C(N)=O)C(C)C` (H-ISEV[2Thi]LDAEFRH-NH2), the outcome in test [1] was Active. Further, the retention time in test [2] stood at 0.551 h.
As to `CCC[C@H](NC(=O)[C@@H](NC(=O)[C@H](CCC(=O)O)NC(=O)[C@H](CO)NC(=O)[C@@H](N)[C@@H](C)CC)C(C)C)C(=O)N[C@@H](CC(C)C)C(=O)N[C@@H](CC(=O)O)C(=O)N[C@@H](C)C(=O)N[C@@H](CCC(=O)O)C(=O)N[C@@H](Cc1ccccc1)C(=O)N[C@@H](CCCNC(=N)N)C(=O)N[C@@H](Cc1cnc[nH]1)C(N)=O` (H-ISEV[Nva]LDAEFRH-NH2), in test [1], the outcome was Active. For the same molecule, the retention time in test [2] worked out at 0.521 h.
As to `CCC[C@H](NC(=O)[C@H](CCC(=O)O)NC(=O)[C@H](CO)NC(=O)[C@@H](N)[C@@H](C)CC)C(=O)N[C@@H](CC(N)=O)C(=O)N[C@@H](CC(C)C)C(=O)N[C@@H](CC(=O)O)C(=O)N[C@@H](C)C(=O)N[C@@H](CCC(=O)O)C(=O)N[C@@H](Cc1ccccc1)C(=O)N[C@@H](CCCNC(=N)N)C(=O)N[C@@H](Cc1cnc[nH]1)C(N)=O` (H-ISE[Nva]NLDAEFRH-NH2), the outcome in test [1] was Active. For the same molecule, the retention time in test [2] came to 0.496 h.
As to `CC[C@H](C)[C@H](N)C(=O)N[C@@H](CO)C(=O)N[C@@H](CCCNC(N)=O)C(=O)N[C@H](C(=O)N[C@@H](CC(N)=O)C(=O)N[C@@H](CC(C)C)C(=O)N[C@@H](CC(=O)O)C(=O)N[C@@H](C)C(=O)N[C@@H](CCC(=O)O)C(=O)N[C@@H](Cc1ccccc1)C(=O)N[C@@H](CCCNC(=N)N)C(=O)N[C@@H](Cc1cnc[nH]1)C(N)=O)C(C)C` (H-IS[Cit]VNLDAEFRH-NH2), the outcome in test [1] was Active. In addition, the retention time in test [2] came to 0.474 h.
Take `CC[C@H](C)[C@H](N)C(=O)N[C@@H](CO)C(=O)N[C@H](C(=O)N[C@H](C(=O)N[C@@H](CC(N)=O)C(=O)N[C@@H](CC(C)C)C(=O)N[C@@H](CC(=O)O)C(=O)N[C@@H](C)C(=O)N[C@@H](CCC(=O)O)C(=O)N[C@@H](Cc1ccccc1)C(=O)N[C@@H](CCCNC(=N)N)C(=O)N[C@@H](Cc1cnc[nH]1)C(N)=O)C(C)C)c1ccccc1` (H-IS[Phg]VNLDAEFRH-NH2): the outcome in test [1] was Active. Also, in test [2], the retention time is 0.582 h.
